# Bioassay records: PubChem BioAssay, several laboratories
# Tn6 DDE FP: disrupts Tn6 cyclic peptide binding to fibrin D-Dimer-E complex | P02675 | Fibrin DD(E) TRITC-Tn6 fluorescence polarization displacement | inhibition, % at 8.3 µM | hit rate 0.21% among 370,000 | AID 720509;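 active = inhibition above a per-campaign cutoff: mean of compounds within control limits plus 3 SD, cut at about 15% in these data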;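 also: 0% = median of all compound wells on the plate and 100% = blocking peptide control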
# Target sequence (P02675 whole entry, looked up): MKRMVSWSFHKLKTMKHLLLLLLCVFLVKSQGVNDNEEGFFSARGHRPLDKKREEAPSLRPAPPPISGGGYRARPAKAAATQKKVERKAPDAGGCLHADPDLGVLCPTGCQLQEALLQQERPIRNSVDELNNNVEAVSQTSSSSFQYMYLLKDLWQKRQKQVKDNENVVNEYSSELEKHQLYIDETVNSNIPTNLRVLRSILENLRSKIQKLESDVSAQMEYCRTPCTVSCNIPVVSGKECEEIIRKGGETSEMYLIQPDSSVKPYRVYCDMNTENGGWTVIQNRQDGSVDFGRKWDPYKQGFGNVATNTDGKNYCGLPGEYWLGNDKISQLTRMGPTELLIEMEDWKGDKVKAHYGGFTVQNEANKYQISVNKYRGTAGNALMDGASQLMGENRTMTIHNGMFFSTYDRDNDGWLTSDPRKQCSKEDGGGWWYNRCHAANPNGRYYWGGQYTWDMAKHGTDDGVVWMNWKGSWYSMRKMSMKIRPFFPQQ
# Tn7 DDE FP: inhibitors of Tn7 peptide binding to human fibrin DD(E). P02675. FP displacement of FITC-Tn7 peptide from fibrin DD(E); 0% = median of compound wells per plate. inhibition, % at 8.3 µM. hit rate 0.13% among 370,000. AID 720508;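 active = inhibition above the mean of compounds falling within the control limits plus 3 SD of them, cut at about 14% in these data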;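 also: 0% = plate median of compound wells and 100% = 10 µM Aha-Tn7 peptide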
#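 system = human fibrin DD(E) protein | quantity = DD(E) 2 µM final | medium = Tris/NaCl/CaCl2 buffer, pH 7.8 | also added = labelled Tn7 tracer, 0.1 µM | compound dosing = single point at 8.3 µM | timing = compound with protein 10 min, then 3 h after probe, room temperature | signal = FP measurement | benchmarks = Aha-Tn7 high control | repeats = one replicate per compound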
# GRK2 inh: inhibitors of human GRK2 displacing RNA aptamer. inhibition of aptamer binding, % at 10 µM. hit rate 0.59% among 330,000. bead flow cytometry, FAM-aptamer displacement from GRK2. AID 488847. P25098;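 active = inhibition of aptamer binding above 40%, roughly 3 SD of noise, on plates passing a quality check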;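 also: median bead fluorescence of bound FAM aptamer so fluorescent compounds give negative values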
# ARNT-TACC3 inh: ARNT/TACC3 interaction disruption; AlphaScreen His-ARNT PAS-B/GST-TACC3 binding, luminescence; TACC3 fragment carries E629A point mutation; hit rate 0.66% among 390,000; inhibition, % at 9.99 µM;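 active = mean inhibition of replicates at least 50% and at least half of replicates each reaching 50%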;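 also: 0% = complete ARNT plus TACC3 wells and 100% = ARNT alone without TACC3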
# CAL PDZ FP-1: inhibitors of human CAL PDZ peptide binding; Q9HD26; purified CAL PDZ, TMR-peptide fluorescence polarization, 1 h; inhibition, % at 20 µM; hit rate 0.02% among 330,000;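 active = highest replicate inhibition of at least 40%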;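 also: plate controls were DMSO neutral control wells for no effect and unlabeled competitor peptide control wells for full effect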
#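 Test system: purified CerCALP PDZ construct; Compound dosing: one concentration, 20 µM compound; Also added: TMR-labelled reporter peptide T*-PRC34 bound in PDZ groove; Read-out: inhibition from polarization loss; Controls: unlabelled peptide and DMSO controls; Signal: FP readout, S and P plane fluorescence; Incubation: 1 h at RT.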
# CAL PDZ FP-2: CAL PDZ (human) peptide binding inhibition; purified CAL PDZ, TMR-peptide fluorescence polarization, 1 h; Q9HD26; hit rate 0.92% among 300,000; inhibition, % at 24.9 µM; AID 602252;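 active = mean inhibition of at least 30% with at least half of replicates also reaching 30%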;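 also: 0% = DMSO neutral control and 100% = excess unlabeled competitor peptide PRC23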
# The depositor's hits bear a star; . = no result shown; + = active, no number. Most compounds without a hit are left out; they make up all but 1.8% or so of the library.
SMILES,Tn6 DDE FP,Tn7 DDE FP,GRK2 inh,ARNT-TACC3 inh,CAL PDZ FP-1,CAL PDZ FP-2
CC[n+]1ccc(/C=C/c2ccc(N(C)C)cc2)c2ccccc21,39*,-4,.,38,0,3
Cc1cccc(C(CC(=O)NCc2ccco2)c2ccccc2)c1O (stereo not given),-3,0,10,-2,0,+
COC(=O)CCC(=O)OC1(C)C(=O)C=C2C=C(C3CC3)N(CCN3CCOCC3)C=C2C1=O (stereo not given),3,4,1,3,0,-1
COc1ncnc2c1N[C@@](C)(O)c1c(F)c(F)c(F)c(F)c1S2,0,4,3,4,-1,46*
C[C@H]1CN([C@@H](C)CO)C(=O)c2cccc(NS(C)(=O)=O)c2O[C@H]1CN(C)C(=O)Nc1ccc2c(c1)OCO2,.,.,.,3,.,.
N=c1n(CC(=O)c2ccc(Br)s2)c2ccccc2n1Cc1ccccc1,-7,-3,5,8,-2,38*
N#Cc1cccc(C(=O)OCC(=O)N2CCCc3ccccc32)c1,-3,-7,4,-1,-1,-5
COC(=O)c1cc2ccccc2c(-c2c(OC)c(C(=O)OC)cc3ccccc23)c1OC,2,-1,0,10,0,-4
Cc1nnsc1C(=O)N1CCN(c2ccc(F)cc2)CC1,4,-1,1,-9,0,37*
C/C=C/c1ccc([C@@H]2[C@H](CO)N(Cc3ccccn3)[C@H]2CNC(=O)CC)cc1,.,.,.,30*,.,.
CN(C)c1ccc2cc(S(=O)(=O)O)cc(O)c2c1,-12,0,.,36*,1,.
COc1ccc(NC(=O)NS(=O)(=O)c2ccc(C)cc2)cn1,11,48*,0,-3,-1,-2
O=C(CSc1ncnc2ccccc12)NCCc1ccccc1,1,-13,5,-2,11,45*
CCNc1nc(NCC)n2c(SCC(=O)Nc3ccccc3F)nnc2n1,2,-2,2,0,0,.
CCCNC(=O)C[C@@H]1CC[C@@H]2[C@@H](COc3ccc(NC(=O)Nc4c(C)noc4C)cc3C(=O)N2C)O1,.,.,.,-7,.,.
O=C(CCS(=O)(=O)c1ccccc1)Nc1nc(-c2ccccn2)cs1,3,1,2,65*,-1,1
CCOC(=O)C1=CN(Cc2ccco2)S(=O)(=O)N(C)C1c1ccc(F)c(Cl)c1 (stereo not given),4,3,0,.,1,-3
COCc1nnc(NC(=O)COc2ccc3c(c2)OCO3)s1,6,1,0,-6,-2,-1
O=[N+]([O-])c1ccc(Cl)cc1Sc1cccc2cccnc12,0,-4,4,14,-1,-3
COc1ccc(-c2cnc3c(c2)C(=O)N([C@H](C)CO)C[C@H](C)[C@@H](CN(C)Cc2cccnc2)O3)cc1,.,.,.,-2,.,.
CCCCNC(=O)CSc1nc(CCC)nc2ccccc12,3,5,0,-1,0,30*
Cc1cccc(NC(=O)CCNC(=O)c2ccc(Br)cc2)c1,-3,7,0,-3,-1,47*
O=C1NC(c2ccccn2)Nc2sc3c(c21)CCC3 (stereo not given),-4,4,2,65*,-1,-1
COc1ccccc1OCc1nc2ccccc2[nH]1,-6,2,0,-1,-2,-6
O=C(N/C(=C\c1ccc(Cl)cc1)C(=O)N1CCCCC1)c1ccco1,-2,7,1,.,-1,82*
Cc1cc2cc(CNC(=O)c3cccc([N+](=O)[O-])c3)ccc2[nH]1,-2,1,3,-3,-1,.
O=C(CN1CCCC1)N/N=C/c1c(O)ccc2ccccc12,7,-9,0,59*,2,-1
COc1ccc(COC(=O)C2CC(=O)N(Cc3ccccc3)C2)cc1 (stereo not given),-1,-2,1,-7,0,+
C[C@H]1CCCCO[C@H](CN(C)Cc2ccc3c(c2)OCO3)[C@@H](C)CN([C@@H](C)CO)C(=O)c2cc(NC(=O)Nc3ccc(C(F)(F)F)cc3)ccc2O1,.,.,.,57*,.,.
